{"source": "ChEMBL document CHEMBL4177603", "about": "(Bioorg Med Chem Lett, 2017)", "key": {"[1]": {"molecular_target": "Angiotensin-converting enzyme (Homo sapiens) (UniProt P12821)", "test": "Inhibition of ACE (unknown origin) at 10 uM by radioligand binding assay relative to control"}, "[2]": {"molecular_target": "Sodium-dependent serotonin transporter (Homo sapiens) (UniProt P31645)", "sequence (P31645 whole entry, looked up)": "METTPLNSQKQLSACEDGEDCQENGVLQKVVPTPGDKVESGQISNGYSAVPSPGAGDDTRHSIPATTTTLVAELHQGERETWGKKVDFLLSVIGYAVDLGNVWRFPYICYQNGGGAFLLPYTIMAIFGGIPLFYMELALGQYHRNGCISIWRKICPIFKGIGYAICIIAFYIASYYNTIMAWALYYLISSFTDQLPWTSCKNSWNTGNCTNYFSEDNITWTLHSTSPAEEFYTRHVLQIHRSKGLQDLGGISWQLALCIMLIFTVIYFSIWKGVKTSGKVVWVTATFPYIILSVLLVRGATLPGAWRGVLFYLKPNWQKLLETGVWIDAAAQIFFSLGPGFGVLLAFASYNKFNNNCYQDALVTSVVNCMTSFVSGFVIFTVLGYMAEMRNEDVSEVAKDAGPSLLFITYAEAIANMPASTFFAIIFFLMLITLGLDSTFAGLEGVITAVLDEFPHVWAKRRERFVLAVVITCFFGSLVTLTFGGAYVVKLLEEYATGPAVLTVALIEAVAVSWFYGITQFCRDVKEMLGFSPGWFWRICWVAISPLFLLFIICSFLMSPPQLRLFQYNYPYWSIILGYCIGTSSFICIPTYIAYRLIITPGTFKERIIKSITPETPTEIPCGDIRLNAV", "test": "Displacement of [3H]imipramine from recombinant human […] at 10 uM after 60 mins by scintillation counting method"}, "[3]": {"test": "Solubility of the compound in aqueous buffer at pH 3.2", "type": "physicochemical"}, "[4]": {"molecular_target": "Sodium channel protein type 8 subunit alpha (Homo sapiens, UniProt Q9UQD0)", "sequence (Q9UQD0 whole entry)": "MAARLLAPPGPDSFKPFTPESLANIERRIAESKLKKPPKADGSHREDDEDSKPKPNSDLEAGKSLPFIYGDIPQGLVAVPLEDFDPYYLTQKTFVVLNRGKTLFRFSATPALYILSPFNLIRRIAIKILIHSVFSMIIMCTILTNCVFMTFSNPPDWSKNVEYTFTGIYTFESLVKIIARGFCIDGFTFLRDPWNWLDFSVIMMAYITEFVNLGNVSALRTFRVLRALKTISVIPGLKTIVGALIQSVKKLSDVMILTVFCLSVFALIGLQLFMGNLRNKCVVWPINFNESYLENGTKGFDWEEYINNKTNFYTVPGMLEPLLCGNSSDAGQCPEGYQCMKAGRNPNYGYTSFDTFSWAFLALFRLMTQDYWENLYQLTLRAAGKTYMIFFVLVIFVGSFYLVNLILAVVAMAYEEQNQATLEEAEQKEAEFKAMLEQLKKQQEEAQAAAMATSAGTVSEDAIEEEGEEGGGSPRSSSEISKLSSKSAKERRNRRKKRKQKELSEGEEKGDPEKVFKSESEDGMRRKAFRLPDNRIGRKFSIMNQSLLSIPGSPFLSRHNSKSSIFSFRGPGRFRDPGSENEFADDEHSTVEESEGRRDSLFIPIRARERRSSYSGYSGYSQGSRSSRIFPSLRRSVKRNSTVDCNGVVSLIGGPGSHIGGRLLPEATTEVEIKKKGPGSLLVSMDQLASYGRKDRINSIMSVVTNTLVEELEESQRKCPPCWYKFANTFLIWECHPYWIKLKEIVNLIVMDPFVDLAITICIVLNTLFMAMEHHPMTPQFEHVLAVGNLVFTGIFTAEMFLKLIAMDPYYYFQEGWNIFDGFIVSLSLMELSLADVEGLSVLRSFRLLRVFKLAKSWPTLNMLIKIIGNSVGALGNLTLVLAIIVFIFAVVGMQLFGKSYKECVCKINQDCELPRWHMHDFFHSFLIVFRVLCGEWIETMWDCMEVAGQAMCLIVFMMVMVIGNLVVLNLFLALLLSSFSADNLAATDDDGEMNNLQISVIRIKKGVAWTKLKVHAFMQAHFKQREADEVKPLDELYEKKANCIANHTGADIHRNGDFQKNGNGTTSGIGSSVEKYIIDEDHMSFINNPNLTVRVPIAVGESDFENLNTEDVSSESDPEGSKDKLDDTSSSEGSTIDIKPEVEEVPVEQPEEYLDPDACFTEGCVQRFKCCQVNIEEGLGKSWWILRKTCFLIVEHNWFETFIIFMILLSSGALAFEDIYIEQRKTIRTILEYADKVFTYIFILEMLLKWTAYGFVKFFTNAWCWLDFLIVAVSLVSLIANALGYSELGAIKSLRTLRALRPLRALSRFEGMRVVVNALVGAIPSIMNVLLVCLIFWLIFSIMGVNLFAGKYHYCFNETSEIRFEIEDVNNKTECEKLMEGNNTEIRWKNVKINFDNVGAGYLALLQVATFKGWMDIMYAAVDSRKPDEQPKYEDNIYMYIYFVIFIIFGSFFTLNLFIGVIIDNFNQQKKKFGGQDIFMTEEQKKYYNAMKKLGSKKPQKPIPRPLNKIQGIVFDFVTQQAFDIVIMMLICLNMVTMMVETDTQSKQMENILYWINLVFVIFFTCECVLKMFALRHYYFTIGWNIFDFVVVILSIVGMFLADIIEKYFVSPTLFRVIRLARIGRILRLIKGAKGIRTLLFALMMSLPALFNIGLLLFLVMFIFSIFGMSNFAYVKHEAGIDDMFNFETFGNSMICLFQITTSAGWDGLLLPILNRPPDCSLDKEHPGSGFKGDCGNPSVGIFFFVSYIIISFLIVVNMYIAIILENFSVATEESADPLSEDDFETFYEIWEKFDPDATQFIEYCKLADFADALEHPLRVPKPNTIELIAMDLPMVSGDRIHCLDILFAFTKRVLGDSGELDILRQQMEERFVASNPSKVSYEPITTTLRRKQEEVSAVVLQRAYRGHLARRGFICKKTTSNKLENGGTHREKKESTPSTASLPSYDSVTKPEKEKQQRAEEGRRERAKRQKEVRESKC", "test": "Inhibition of human Nav1.6 expressed in HEK cells by patch clamp electrophysiology method", "type": "cell-based"}, "[5]": {"test": "Unbound clearance in dog plasma at 0.3 mg/kg, iv via infusion for 0.5 hrs", "type": "ADME, organism-based, Canis lupus familiaris", "conditions": "in vivo"}, "[6]": {"test": "Volume of distribution at steady state in rat at 0.3 mg/kg, iv via infusion for 1 hr", "type": "ADME, organism-based", "conditions": "in vivo, read-out: Vdss"}, "[7]": {"test": "Clearance in rat blood at 0.3 mg/kg, iv via infusion for 1 hr", "type": "ADME, organism-based", "conditions": "whole blood", "method_in_brief": "(§1)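 Blood clearance was calculated from the measured plasma clearance and the measured blood:plasma ratio.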"}, "[8]": {"test": "Half-life in rat at 0.3 mg/kg, iv via infusion for 1 hr", "type": "ADME, organism-based", "conditions": "in vivo"}, "[9]": {"test": "Clearance in rat plasma at 0.3 mg/kg, iv via infusion for 1 hr", "type": "ADME, organism-based"}, "[10]": {"test": "Volume of distribution at steady state in iv dosed mouse", "type": "ADME, organism-based", "conditions": "in vivo, read-out: Vdss"}, "[11]": {"test": "Unbound clearance in iv dosed mouse plasma", "type": "ADME, organism-based", "conditions": "in vivo"}, "[12]": {"test": "Clearance in iv dosed mouse blood", "type": "ADME, organism-based", "conditions": "whole blood", "method_in_brief": "as §1"}, "[13]": {"test": "Clearance in iv dosed mouse plasma", "type": "ADME, organism-based"}, "[14]": {"molecular_target": "Cytochrome P450 2C19 (Homo sapiens, UniProt P33261)", "test": "Inhibition of CYP2C19 (unknown origin)", "type": "ADME"}, "[15]": {"test": "Protein binding in rat plasma assessed as fraction unbound", "type": "ADME, cell-free"}, "[16]": {"test": "Protein binding in human plasma assessed as fraction unbound", "type": "ADME, cell-free"}, "[17]": {"test": "Permeability in RRCK cells", "type": "ADME, cell-based, Canis lupus familiaris, MDCKII-LE", "conditions": "dog, MDCK; read-out: permeability"}, "[18]": {"test": "Intrinsic clearance in human liver microsomes", "type": "ADME, microsome", "conditions": "read-out: CLH"}, "[19]": {"molecular_target": "Adenosine receptor A2a (Homo sapiens) (UniProt P29274)", "test": "Agonist activity at recombinant human full-length adenosine A2a receptor expressed in HEK293 cells assessed as effect on impedance at 10 uM by cellular dielectric spectroscopic method relative to control", "type": "functional, cell-based"}, "[20]": {"molecular_target": "Endothelin-1 receptor (Homo sapiens) (UniProt P25101)", "sequence (P25101 whole entry)": "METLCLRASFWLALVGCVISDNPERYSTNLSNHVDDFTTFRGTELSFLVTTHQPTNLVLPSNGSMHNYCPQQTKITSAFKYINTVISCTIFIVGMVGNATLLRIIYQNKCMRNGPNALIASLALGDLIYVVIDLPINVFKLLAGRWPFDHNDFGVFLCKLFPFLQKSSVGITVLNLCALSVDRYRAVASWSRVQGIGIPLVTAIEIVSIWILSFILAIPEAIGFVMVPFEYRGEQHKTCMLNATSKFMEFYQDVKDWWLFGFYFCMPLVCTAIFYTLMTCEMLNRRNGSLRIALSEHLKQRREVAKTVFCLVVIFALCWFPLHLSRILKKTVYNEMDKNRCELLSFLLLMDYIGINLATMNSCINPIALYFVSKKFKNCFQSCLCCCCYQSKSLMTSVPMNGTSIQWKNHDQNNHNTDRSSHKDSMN", "test": "Agonist activity at human ETA receptor expressed in SK-N-MC cells assessed as increase in calcium flux at 10 uM by fluorimetric method relative to control", "type": "functional, cell-based"}, "[21]": {"molecular_target": "5-hydroxytryptamine receptor 1A (Homo sapiens) (UniProt P08908)", "test": "Agonist activity at human 5-HT1A receptor expressed in mouse BA/F3 cells assessed as increase in calcium flux at 10 uM by fluorimetric method relative to control", "type": "functional, cell-based"}, "[22]": {"molecular_target": "5-hydroxytryptamine receptor 1B (Homo sapiens, UniProt P28222)", "test": "Agonist activity at human 5-HT1B receptor expressed in HeLa cells assessed as increase in cAMP accumulation at 10 uM measured after 20 mins by HTRF method relative to control", "type": "functional, cell-based"}, "[23]": {"molecular_target": "5-hydroxytryptamine receptor 4 (Homo sapiens) (UniProt Q13639)", "sequence (Q13639 whole entry)": "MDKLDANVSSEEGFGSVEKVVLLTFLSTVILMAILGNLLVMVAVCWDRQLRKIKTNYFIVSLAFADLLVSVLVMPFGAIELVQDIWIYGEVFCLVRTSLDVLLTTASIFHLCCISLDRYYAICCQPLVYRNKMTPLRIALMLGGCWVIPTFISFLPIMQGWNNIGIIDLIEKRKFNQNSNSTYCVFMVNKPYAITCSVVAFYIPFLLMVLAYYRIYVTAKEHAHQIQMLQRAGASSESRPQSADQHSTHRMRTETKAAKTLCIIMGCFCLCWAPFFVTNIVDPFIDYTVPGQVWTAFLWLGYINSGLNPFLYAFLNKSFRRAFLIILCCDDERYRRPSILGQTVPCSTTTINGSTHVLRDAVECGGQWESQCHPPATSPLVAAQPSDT", "test": "Agonist activity at recombinant human 5-HT4E expressed in CHOK1 cells assessed as increase in cAMP accumulation at 10 uM measured after 30 mins by HTRF assay relative to control", "type": "functional, cell-based"}, "[24]": {"molecular_target": "Vasopressin V1a receptor (Homo sapiens) (UniProt P37288)", "sequence (P37288 whole entry, looked up)": "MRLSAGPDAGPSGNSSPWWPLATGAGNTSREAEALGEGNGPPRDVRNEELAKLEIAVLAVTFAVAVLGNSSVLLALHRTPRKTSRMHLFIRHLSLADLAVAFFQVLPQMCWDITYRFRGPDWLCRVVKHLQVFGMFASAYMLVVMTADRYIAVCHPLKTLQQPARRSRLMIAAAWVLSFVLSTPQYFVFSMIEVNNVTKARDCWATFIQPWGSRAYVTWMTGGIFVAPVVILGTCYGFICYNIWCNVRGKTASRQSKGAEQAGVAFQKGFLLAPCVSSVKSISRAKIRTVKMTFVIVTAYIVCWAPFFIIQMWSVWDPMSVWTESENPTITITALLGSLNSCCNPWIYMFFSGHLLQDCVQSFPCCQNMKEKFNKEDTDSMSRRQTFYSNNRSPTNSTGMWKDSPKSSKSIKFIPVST", "test": "Agonist activity at human V1A receptor expressed in CHOK1 cells assessed as increase in calcium flux at 10 uM by fluorimetric method relative to control", "type": "functional, cell-based"}, "[25]": {"molecular_target": "Beta-2 adrenergic receptor (Homo sapiens) (UniProt P07550)", "sequence (P07550 whole entry, looked up)": "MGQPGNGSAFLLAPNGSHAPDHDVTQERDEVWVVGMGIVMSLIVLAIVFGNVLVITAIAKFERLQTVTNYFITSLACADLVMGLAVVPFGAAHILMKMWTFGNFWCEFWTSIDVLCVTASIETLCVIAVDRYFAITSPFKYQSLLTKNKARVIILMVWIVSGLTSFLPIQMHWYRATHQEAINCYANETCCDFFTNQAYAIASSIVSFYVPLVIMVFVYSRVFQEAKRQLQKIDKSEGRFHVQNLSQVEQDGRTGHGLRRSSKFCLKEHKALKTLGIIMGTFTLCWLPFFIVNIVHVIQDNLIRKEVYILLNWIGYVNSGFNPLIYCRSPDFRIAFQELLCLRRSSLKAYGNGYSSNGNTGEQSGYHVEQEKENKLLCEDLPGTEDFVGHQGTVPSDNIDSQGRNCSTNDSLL", "test": "Antagonist activity at recombinant human beta2 receptor expressed in CHOK1 cells assessed as inhibition of isoproterenol-induced cAMP accumulation at 10 uM after 30 mins by HTRF assay relative to control", "type": "functional, cell-based"}, "[26]": {"molecular_target": "T1, Muscarinic acetylcholine receptor M1 (Homo sapiens) (UniProt P11229)", "T1 sequence (whole entry)": "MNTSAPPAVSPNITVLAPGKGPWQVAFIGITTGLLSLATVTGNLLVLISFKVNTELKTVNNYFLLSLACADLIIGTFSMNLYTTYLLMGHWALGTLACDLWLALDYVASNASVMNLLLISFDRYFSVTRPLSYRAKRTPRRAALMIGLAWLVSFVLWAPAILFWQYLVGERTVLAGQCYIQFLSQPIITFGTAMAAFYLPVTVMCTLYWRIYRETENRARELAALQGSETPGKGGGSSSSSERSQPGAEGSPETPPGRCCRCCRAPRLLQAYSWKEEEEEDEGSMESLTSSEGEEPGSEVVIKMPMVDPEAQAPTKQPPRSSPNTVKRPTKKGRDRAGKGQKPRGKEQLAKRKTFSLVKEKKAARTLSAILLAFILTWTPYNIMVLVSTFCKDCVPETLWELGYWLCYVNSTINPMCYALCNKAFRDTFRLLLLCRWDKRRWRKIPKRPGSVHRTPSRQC", "test": "Antagonist activity at human M1 receptor expressed in CHOK1 cells assessed as inhibition of acetylcholine-induced calcium flux at 10 uM by fluorimetric method relative to control", "type": "functional, cell-based"}, "[27]": {"species_on_record": "Rattus norvegicus", "test": "Displacement of [3H]D888 from L-type calcium channel verapamil binding site in rat brain at 10 uM measured after 120 mins by scintillation counting method"}, "[28]": {"species_on_record": "Rattus norvegicus", "test": "Displacement of [3H]nitrendipine from L-type calcium channel dihydropyridine (nifedipine) binding site in rat brain 10 uM measured after 90 mins by scintillation counting method"}, "[29]": {"molecular_target": "Glutamate NMDA receptor (Rattus norvegicus) (UniProt P35439+Q00959+Q00960+Q00961+Q62645+Q8VHN2+Q9R1M7)", "test": "Displacement of [3H]CGP 39653 from rat brain NMDA receptor at 10 uM after 60 mins by scintillation counting method"}, "[30]": {"molecular_target": "Prostaglandin G/H synthase 2 (Homo sapiens) (UniProt P35354)", "test": "Inhibition of recombinant human COX2 at 10 uM using arachidonic acid as substrate measured after 5 mins by fluorescence assay"}, "[31]": {"molecular_target": "Peroxisome proliferator-activated receptor gamma (Homo sapiens) (UniProt P37231)", "test": "Displacement of [3H]rosiglitazone from recombinant human PPARgamma at 10 uM after 120 mins by scintillation counting method"}, "[32]": {"molecular_target": "Beta-2 adrenergic receptor (Homo sapiens) (UniProt P07550)", "test": "Displacement of [3H](-)CGP12177 from recombinant human beta2 receptor at 10 uM after 120 mins by scintillation counting method"}, "[33]": {"molecular_target": "Adenosine receptor A1 (Homo sapiens, UniProt P30542)", "test": "Agonist activity at recombinant human adenosine A1 receptor expressed in mouse BA/F3 cells assessed as increase in calcium flux by spectrophotometric method", "type": "functional, cell-based"}, "[34]": {"molecular_target": "High affinity choline transporter 1 (Homo sapiens, UniProt Q9GZV3)", "sequence (Q9GZV3 whole entry)": "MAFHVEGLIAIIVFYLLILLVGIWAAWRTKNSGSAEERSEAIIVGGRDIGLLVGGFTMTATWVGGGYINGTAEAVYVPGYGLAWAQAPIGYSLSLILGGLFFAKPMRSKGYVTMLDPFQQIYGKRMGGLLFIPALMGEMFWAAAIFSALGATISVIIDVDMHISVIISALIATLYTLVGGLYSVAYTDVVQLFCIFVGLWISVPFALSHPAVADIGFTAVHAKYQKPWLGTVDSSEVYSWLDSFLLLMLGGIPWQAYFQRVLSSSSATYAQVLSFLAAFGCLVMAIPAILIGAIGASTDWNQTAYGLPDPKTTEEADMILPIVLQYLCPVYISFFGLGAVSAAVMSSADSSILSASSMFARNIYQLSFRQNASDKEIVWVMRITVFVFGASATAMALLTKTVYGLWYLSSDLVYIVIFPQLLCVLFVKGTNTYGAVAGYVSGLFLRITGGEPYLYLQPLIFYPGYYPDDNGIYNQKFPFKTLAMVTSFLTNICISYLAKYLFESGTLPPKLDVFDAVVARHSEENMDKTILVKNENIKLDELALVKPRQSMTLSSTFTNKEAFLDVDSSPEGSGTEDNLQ", "test": "Displacement of [3H]hemicholinium-3 from recombinant human choline transporter after 60 mins by scintillation counting method"}, "[35]": {"test_system": "Mus musculus", "test": "Analgesic activity in mouse assessed as inhibition of formalin-induced pain at 0.28 to 5.4 mg/kg, iv pretreated for 90 mins followed by formalin addition measured up to 40 mins", "type": "functional, organism-based"}}, "note": "Active and inactive are the calls of the source. No cut-off for these calls is given here.", "data": [{"smiles": "N#Cc1cc(S(=O)(=O)Nc2ncns2)ccc1Oc1ccc(-c2cccc(C(F)(F)F)c2)cc1-c1ccnc(CNCCC2CCNCC2)c1", "values": [{"measurement": "inhibition", "setting": "[1]", "result": -8, "unit": "%"}, {"measurement": "inhibition", "setting": "[2]", "result": 40, "unit": "%"}, {"measurement": "solubility", "setting": "[3]", "result": "> 906", "unit": "µg/mL"}, {"measurement": "IC50", "setting": "[4]", "result": "5.46 to 5.8", "unit": "nM"}, {"measurement": "CL free", "setting": "[5]", "result": 4759, "unit": "mL/min/kg"}, {"measurement": "Vd", "setting": "[6]", "result": 0.59, "unit": "L/kg"}, {"measurement": "clearance", "setting": "[7]", "result": 178, "unit": "mL/min/kg"}, {"measurement": "half-life", "setting": "[8]", "result": 12.6, "unit": "min"}, {"measurement": "clearance", "setting": "[9]", "result": 83.1, "unit": "mL/min/kg"}, {"measurement": "Vd", "setting": "[10]", "result": 0.54, "unit": "L/kg"}, {"measurement": "CL free", "setting": "[11]", "result": 12989, "unit": "mL/min/kg"}, {"measurement": "clearance", "setting": "[12]", "result": 67.2, "unit": "mL/min/kg"}, {"measurement": "clearance", "setting": "[13]", "result": 36.5, "unit": "mL/min/kg"}, {"measurement": "IC50", "setting": "[14]", "result": 1320, "unit": "nM"}, {"measurement": "fraction unbound", "setting": "[15]", "result": 0.00275}, {"measurement": "fraction unbound", "setting": "[16]", "result": 0.00497}, {"measurement": "Papp", "setting": "[17]", "result": 0.62, "unit": "×10⁻⁶ cm/s"}, {"measurement": "microsomal CLint", "setting": "[18]", "result": "< 8", "unit": "µL/min/mg"}, {"measurement": "Activity", "setting": "[19]", "result": -2, "unit": "%"}, {"measurement": "Activity", "setting": "[20]", "result": 8, "unit": "%"}, {"measurement": "Activity", "setting": "[21]", "result": -34, "unit": "%"}, {"measurement": "Activity", "setting": "[22]", "result": 141, "unit": "%"}, {"measurement": "Activity", "setting": "[23]", "result": 0, "unit": "%"}, {"measurement": "Activity", "setting": "[24]", "result": -4, "unit": "%"}, {"measurement": "inhibition", "setting": "[25]", "result": 11, "unit": "%"}, {"measurement": "inhibition", "setting": "[26]", "result": 7, "unit": "%"}, {"measurement": "inhibition", "setting": "[27]", "result": 35, "unit": "%"}, {"measurement": "inhibition", "setting": "[28]", "result": 31, "unit": "%"}, {"measurement": "inhibition", "setting": "[29]", "result": 21, "unit": "%"}, {"measurement": "inhibition", "setting": "[30]", "result": 85, "unit": "%"}, {"measurement": "inhibition", "setting": "[31]", "result": 33.4, "unit": "%"}, {"measurement": "inhibition", "setting": "[32]", "result": 4, "unit": "%"}, {"measurement": "EC50", "setting": "[33]", "result": 1430, "unit": "nM"}, {"measurement": "IC50", "setting": "[34]", "result": 120, "unit": "nM"}, {"measurement": "Ki", "setting": "[34]", "result": 68, "unit": "nM"}, {"measurement": "inhibition", "setting": "[35]", "result": "inactive"}]}]}
